Where “and” joins values, the source holds several entries; their conditions need not be identical. Equal values may be shown once. Read-outs that look alike come from different tables or passages of the source. Each block holds one compound with its values, some of them ahead of it.
Columns and labels:
[1] = type: in vivo, human; conditions: for AUC0–∞ ratio (90% CI), panobinostat + ketoconazole / panobinostat alone / C max ratio (90% CI), panobinostat + ketoconazole / panobinostat alone: geometric mean ratio; for CL/F: geometric mean
[2] = test system: human cytochrome P450 CYP3A4; conditions: in vitro; minor involvement of CYP2D6 and CYP2C19; no reference given; cited from earlier work
[3] = cited from earlier work
[4] = type: in vivo, human
Outline: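 Patients took 20 mg of the oral test compound each Monday, Wednesday and Friday from day 15 (extension phase) until disease progression or withdrawal. Before that, in cycle 1, they had single 20 mg doses on day 1 and day 8; the day 8 dose followed a CYP3A inhibitor given at 400 mg once daily on days 5–9. Laboratory assessments were done weekly during the extension.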

[5] = 12-lead ECG monitoring during the core phase
[6] = cited from earlier work; remark: listed apart in the source
[7] = test system: CYP3A; experiment: Estimate of fraction of panobinostat cleared by CYP3A from AUC ratio; type: in vivo, human
[8] = Adverse events and laboratory safety assessment; type: in vivo, human
[9] = 20 mg panobinostat, ketoconazole 400 mg
[10] = 20 mg panobinostat, ketoconazole 400 mg, listed as panobinostat
[11] = ref personal communication Margaret M Woo, Novartis
[12] = period 1 (panobinostat only), N = 14
[13] = period 3 (concomitant panobinostat and ketoconazole), N = 14
[14] = extension phase, panobinostat 20 mg MWF, 13 patients
[15] = period 2 (ketoconazole only), N = 14

change in T max or half-life in the presence of ketoconazole [1, 9]: No substantial change | residual panobinostat in plasma prior to the day 8 dose ([1]; after 20 mg dose on day 1, LLOQ 0.5 ng/ml): No residual panobinostat was detectable | AUC0–∞ ratio (90% CI), panobinostat + ketoconazole / panobinostat alone [1, 9]: 1.8 (1.5–2.2) | C max ratio (90% CI), panobinostat + ketoconazole / panobinostat alone [1, 9]: 1.6 (1.2–2.2) | AUC0–∞ ratio (90% CI), panobinostat + ketoconazole / panobinostat alone [1, 10]: 1.8 | C max ratio (90% CI), panobinostat + ketoconazole / panobinostat alone [1, 10]: 1.6 | Tmax ([1]; human, plasma, oral, 20 mg): 1 h | half-life ([1]; human, plasma, oral, 20 mg): 14 h | AUC(0-inf) ([1]; human, plasma, po, 20 mg): 133 ng·h/mL | Cmax ([1]; human, plasma, po, 20 mg): 18.5 ng/mL | T max difference, panobinostat + ketoconazole vs panobinostat alone ([1]; median (minimum and maximum difference)): 0.0 (−2.5 to 3.0) h | CL/F ([1]; panobinostat 20 mg + ketoconazole 400 mg): 90.6 L/h | CL/F ([1]; panobinostat 20 mg alone): 150.3 L/h | Fractional excretion of phosphate ([4]; Subj nr 00005, day 54, extension phase): 5.3 (day 54) % | Fractional excretion of phosphate ([4]; Subj nr 00005, day 61, extension phase): 3.2 (day 61) % | Fractional excretion of phosphate ([4]; Subj nr 00007, day 70, extension phase): 19.4 (day 70) % | Fractional excretion of phosphate ([4]; Subj nr 00007, day 77, extension phase): 19.0 (day 77) % | Fractional excretion of phosphate ([4]; Subj nr 00010, day 36, extension phase): 2.7 (day 36) % | Fractional excretion of phosphate ([4]; Subj nr 00010, day 43, extension phase): 8.9 (day 43) % | contribution of CYP pathways to the overall metabolism ([7]; from fmCYP3A estimate): < 50% | fmCYP3A (fraction of panobinostat cleared by CYP3A) ([7]; in vivo): 0.4
Compound: Cc1[nH]c2ccccc2c1CCNCc1ccc(/C=C/C(=O)NO)cc1 [Panobinostat]
share of oxidative metabolism mediated by CYP3A4 [2]: 70–98% | inter-individual variability in pharmacokinetics [3, 11]: 60% | intra-individual variability in pharmacokinetics [3, 11]: 30% | dose dependence of C max and AUC ([3]; two dose-escalation trials, dose between 20 and <60 mg): increase linearly with the dose | mean QTc increase at any moment compared with baseline ([5]; core phase (15 days; panobinostat 20 mg days 1 and 8, ketoconazole days 5–9)): below 5% | increases in QTc ≥ 60 ms compared with baseline ([5]; core phase, all three periods): No increases | Ectopic activity [5, 12]: 2 (14%) patients (%) | New QTcB >450 ms [5, 12]: 3 (21%) patients (%) | QTcB increase >60 ms [5, 12]: 0 patients (%) | ST segment depression [5, 12]: 0 patients (%) | Sinus bradycardia [5, 12]: 0 patients (%) | Sinus tachycardia [5, 12]: 0 patients (%) | T wave changes [5, 12]: 2 (14%) patients (%) | patients with other transient ECG abnormalities [5, 12]: 21% | Ectopic activity [5, 13]: 2 (14%) patients (%) | New QTcB >450 ms [5, 13]: 2 (14%) patients (%) | QTcB increase >60 ms [5, 13]: 0 patients (%) | ST segment depression [5, 13]: 2 (14%) patients (%) | Sinus bradycardia [5, 13]: 0 patients (%) | Sinus tachycardia [5, 13]: 2 (14%) patients (%) | T wave changes [5, 13]: 2 (14%) patients (%) | patients with other transient ECG abnormalities [5, 13]: 43% | dose-limiting thrombocytopenia ([6]; patients with Hodgkin's lymphoma, dose escalation, of 13 patients): four | grade 3/4 thrombocytopenia ([6]; patients with Hodgkin's lymphoma, dose escalation): 10 out of 13 | adverse events categorized as grade 1 ([8]; core phase): 42.9 % of all events | adverse events categorized as grade 2 ([8]; core phase): 35.7 % of all events | anorexia, regardless of relationship to study drug ([8]; core phase, N = 14): 4 patients | diarrhea, regardless of relationship to study drug ([8]; core phase, N = 14): 5 patients | fatigue, regardless of relationship to study drug ([8]; core phase, N = 14): 2 patients | hypophosphatemia, regardless of relationship to study drug ([8]; core phase, N = 14): 3 patients | myalgia, regardless of relationship to study drug ([8]; core phase, N = 14): 3 patients | nausea, regardless of relationship to study drug ([8]; core phase, N = 14): 3 patients | vomiting, regardless of relationship to study drug ([8]; core phase, N = 14): 4 patients | asymptomatic hypophosphatemia of grade ≥ 2 ([8]; during the trial, nine out of fourteen patients): 64% | anorexia, regardless of relationship to study drug [8, 14]: 7 patients | diarrhea, regardless of relationship to study drug [8, 14]: 8 patients | fatigue, regardless of relationship to study drug [8, 14]: 7 patients | hypophosphatemia, regardless of relationship to study drug [8, 14]: 9 patients | vomiting, regardless of relationship to study drug [8, 14]: 8 patients | nausea, regardless of relationship to study drug ([8]; extension phase, single-agent panobinostat 20 mg oral MWF, 13 patients): 10 patients | neutropenia ([8]; panobinostat administered for a prolonged period (extension phase)): 2 patients

Compound: CC(=O)N1CCN(c2ccc(OCC3COC(Cn4ccnc4)(c4ccc(Cl)cc4Cl)O3)cc2)CC1 (stereo not drawn) [ketoconazole, reference compound]
Ectopic activity [5, 15]: 1 (7%) patients (%) | New QTcB >450 ms [5, 15]: 2 (14%) patients (%) | Sinus tachycardia [5, 15]: 0 patients (%) | T wave changes [5, 15]: 1 (7%) patients (%) | patients with other transient ECG abnormalities [5, 15]: 21% | QTcB increase >30 ms ([5]; period 2 (ketoconazole only, day 5 until day 8), N = 14): 3 patients (%) and 3 (21%) patients (%)

Compound: O=C(CCCCCCC(=O)Nc1ccccc1)NO [vorinostat, reference compound]
asymptomatic hypophosphatemia reported with single agent ([6]; review of toxicities of HDAC inhibitors): 5%
